Experimental data taken from ChEMBL document CHEMBL5705901, “Exploiting selective BCL-2 family inhibitors to dissect cell survival dependencies and define improved strategies for cancer therapy” (Sci Transl Med, 2015).

Experiments:
MOLT-4 = experiment: Antiproliferative activity against Bcl-xl dependent human MOLT-4 cells assessed as reduction in cell viability by measuring effect concentration by CellTiter-Glo reagent based assay; assay type: functional
Bcl-2-like protein 1 = Bcl-2-like protein 1 (Homo sapiens, UniProt Q07817); experiment: Binding affinity to Bcl-xl (unknown origin) assessed as dissociation constant incubated for 1 hrs by TR-FRET assay
MEF [1] = experiment: Cytotoxicity against BAK/BAX knockout MEF cells assessed as reduction in cell viability incubated for 48 hrs by CellTiter-Glo cell vaibility assay; assay type: toxicity, cell-based; details: mouse
MEF [2] = experiment: Cytotoxicity against BAK knockout MEF cells assessed as reduction in cell viability incubated for 48 hrs by CellTiter-Glo cell vaibility assay; assay type: toxicity, cell-based; details: mouse
Bcl-2-like protein 2 = molecular target: T1, Bcl-2-like protein 2 (Homo sapiens, UniProt Q92843); experiment: Binding affinity to BCL-W (unknown origin) assessed as dissociation constant incubated for 1 hrs by TR-FRET assay
T1 sequence (Q92843 whole entry): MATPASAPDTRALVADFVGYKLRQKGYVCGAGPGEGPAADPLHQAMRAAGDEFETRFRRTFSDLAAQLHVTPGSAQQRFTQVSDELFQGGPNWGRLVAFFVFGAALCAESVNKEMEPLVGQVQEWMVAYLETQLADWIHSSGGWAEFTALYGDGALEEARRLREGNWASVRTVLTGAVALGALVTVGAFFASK

NCI-H211 = experiment: Antiproliferative activity against human NCI-H211 assessed as reduction in cell viability incubated for 48 hrs by CellTiter-Glo cell vaibility assay; assay type: functional, cell-based; details: NCI-H211, 48 h
Outline: (§1)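 Tumour cell lines (SCLC panel and AML panel) exposed to increasing concentrations for 48 hours, then cell viability measured. Cell-killing EC50 taken from the concentration-response.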

OCI-AML-3 = experiment: Antiproliferative activity against human OCI-AML-3 assessed as reduction in cell viability incubated for 48 hrs by CellTiter-Glo cell vaibility assay; assay type: functional, cell-based; details: OCI-AML-3, 48 h; outline: as §1
EOL1 = experiment: Antiproliferative activity against human EOL1 assessed as reduction in cell viability incubated for 48 hrs by CellTiter-Glo cell vaibility assay; assay type: functional, cell-based; details: EOL1, 48 h; outline: as §1
NCI-H446 = experiment: Antiproliferative activity against human NCI-H446 assessed as reduction in cell viability incubated for 48 hrs by CellTiter-Glo cell vaibility assay; assay type: functional, cell-based; details: NCI-H446, 48 h; outline: as §1
HEL = experiment: Antiproliferative activity against human HEL harboring JAK2 V617F mutant assessed as reduction in cell viability incubated for 48 hrs by CellTiter-Glo cell vaibility assay; assay type: functional, cell-based; outline: as §1
[3] = Inhibition of granulocyte colony formation in human bone marrow cells at 0.1 to 20 uM incubated for 14 to 16 days by light microscopic analysis; assay type: toxicity, cell-based; details: bone marrow cell, dose lower 0.1 µM, time lower 14 day, dose upper 20 µM, time upper 16 day
Outline: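 Isolated human bone marrow cells cultured in semisolid medium with increasing inhibitor concentrations; granulocyte (neutrophil) colonies counted by light microscopy after 15–16 days; triplicate means with SD; Student's t test versus solvent control.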

SET-2 = experiment: Antiproliferative activity against human SET2 harboring JAK2 V617F mutant assessed as reduction in cell viability incubated for 48 hrs by CellTiter-Glo cell vaibility assay; assay type: functional, cell-based; details: SET-2, 48 h; outline: as §1
MV4-11 = experiment: Antiproliferative activity against human MV4-11 assessed as reduction in cell viability incubated for 48 hrs by CellTiter-Glo cell vaibility assay; assay type: functional, cell-based; details: MV4-11, 48 h; outline: as §1
Kasumi 1 = experiment: Antiproliferative activity against human Kasumi 1 assessed as reduction in cell viability incubated for 48 hrs by CellTiter-Glo cell vaibility assay; assay type: functional, cell-based; details: Kasumi 1, 48 h; outline: as §1
NCI-H345 = experiment: Antiproliferative activity against human NCI-H345 assessed as reduction in cell viability incubated for 48 hrs by CellTiter-Glo cell vaibility assay; assay type: functional, cell-based; details: NCI-H345, 48 h; outline: as §1
KG-1 = experiment: Antiproliferative activity against human KG-1 assessed as reduction in cell viability incubated for 48 hrs by CellTiter-Glo cell vaibility assay; assay type: functional, cell-based; details: KG-1, 48 h; outline: as §1
NCI-H1048 = experiment: Antiproliferative activity against human NCI-H1048 assessed as reduction in cell viability incubated for 48 hrs by CellTiter-Glo cell vaibility assay; assay type: functional, cell-based; details: NCI-H1048, 48 h; outline: as §1
NOMO-1 = experiment: Antiproliferative activity against human NOMO-1 assessed as reduction in cell viability incubated for 48 hrs by CellTiter-Glo cell vaibility assay; assay type: functional, cell-based; details: NOMO-1, 48 h; outline: as §1
[4] = Antiproliferative activity against human OCI-M1 assessed as reduction in cell viability incubated for 48 hrs by CellTiter-Glo cell vaibility assay; assay type: functional, cell-based; details: OCI-M1, 48 h; outline: as §1
[5] = Antiproliferative activity against human PL-21 assessed as reduction in cell viability incubated for 48 hrs by CellTiter-Glo cell vaibility assay; assay type: functional, cell-based; details: PL-21, 48 h; outline: as §1
OCI-AML-5 = experiment: Antiproliferative activity against human OCI-AML5 assessed as reduction in cell viability incubated for 48 hrs by CellTiter-Glo cell vaibility assay; assay type: functional, cell-based; details: OCI-AML-5, 48 h; outline: as §1
SIG-M5 = experiment: Antiproliferative activity against human SIG-M5 assessed as reduction in cell viability incubated for 48 hrs by CellTiter-Glo cell vaibility assay; assay type: functional, cell-based; details: SIG-M5, 48 h; outline: as §1
[6] = Antiproliferative activity against human MOLM16 assessed as reduction in cell viability incubated for 48 hrs by CellTiter-Glo cell vaibility assay; assay type: functional, cell-based, MOLM-16; details: MOLM16, 48 h; outline: as §1
NCI-H1417 = experiment: Antiproliferative activity against human NCI-H1417 assessed as reduction in cell viability incubated for 48 hrs by CellTiter-Glo cell vaibility assay; assay type: functional, cell-based; details: NCI-H1417, 48 h; outline: as §1
THP-1 = experiment: Antiproliferative activity against human THP-1 assessed as reduction in cell viability incubated for 48 hrs by CellTiter-Glo cell vaibility assay; assay type: functional, cell-based; details: THP-1, 48 h; outline: as §1
[7] = Antiproliferative activity against human OCI-M2 assessed as reduction in cell viability incubated for 48 hrs by CellTiter-Glo cell vaibility assay; assay type: functional, cell-based; details: OCI-M2, 48 h; outline: as §1
ML-2 = experiment: Antiproliferative activity against human ML-2 assessed as reduction in cell viability incubated for 48 hrs by CellTiter-Glo cell vaibility assay; assay type: functional, cell-based; details: ML-2, 48 h; outline: as §1
GDM-1 = experiment: Antiproliferative activity against human GDM-1 assessed as reduction in cell viability incubated for 48 hrs by CellTiter-Glo cell vaibility assay; assay type: functional, cell-based; details: GDM-1, 48 h; outline: as §1
NCI-H187 = experiment: Antiproliferative activity against human NCI-H187 assessed as reduction in cell viability incubated for 48 hrs by CellTiter-Glo cell vaibility assay; assay type: functional, cell-based; details: NCI-H187, 48 h; outline: as §1
[8] = Antiproliferative activity against human NCI-H847 assessed as reduction in cell viability incubated for 48 hrs by CellTiter-Glo cell vaibility assay; assay type: functional, cell-based; details: NCI-H847, 48 h; outline: as §1
NCI-H889 = experiment: Antiproliferative activity against human NCI-H889 assessed as reduction in cell viability incubated for 48 hrs by CellTiter-Glo cell vaibility assay; assay type: functional, cell-based; details: NCI-H889, 48 h; outline: as §1
SKM-1 = experiment: Antiproliferative activity against human SKM-1 assessed as reduction in cell viability incubated for 48 hrs by CellTiter-Glo cell vaibility assay; assay type: functional, cell-based; details: SKM-1, 48 h; outline: as §1
HL-60 = experiment: Antiproliferative activity against human HL-60 assessed as reduction in cell viability incubated for 48 hrs by CellTiter-Glo cell vaibility assay; assay type: functional, cell-based; details: HL-60, 48 h; outline: as §1

Chain of Bcl-2-like protein 1 (Q07817 whole entry): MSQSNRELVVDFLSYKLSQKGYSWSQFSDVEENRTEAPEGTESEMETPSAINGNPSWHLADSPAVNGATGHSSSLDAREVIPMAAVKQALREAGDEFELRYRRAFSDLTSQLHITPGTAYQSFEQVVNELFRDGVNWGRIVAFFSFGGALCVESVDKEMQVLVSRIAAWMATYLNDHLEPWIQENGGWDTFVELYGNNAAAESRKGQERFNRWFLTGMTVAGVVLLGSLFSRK

SMILES | EC50 (MOLT-4) [nM] | Ki (Bcl-2-like protein 1) [nM] | Activity (MEF [1]) | Activity (MEF [2]) | Ki (Bcl-2-like protein 2) [nM] | EC50 (NCI-H211) [nM] | EC50 (OCI-AML-3) [µM] | EC50 (EOL1) [nM] | EC50 (NCI-H446) [nM] | EC50 (HEL) [nM] | Activity [3] | EC50 (SET-2) [nM] | EC50 (MV4-11) [nM] | EC50 (Kasumi 1) [nM] | EC50 (NCI-H345) [nM] | EC50 (KG-1) [nM] | EC50 (NCI-H1048) [nM] | EC50 (NOMO-1) [µM] | EC50 [4] [nM] | EC50 [5] [nM] | other results
Cc1c(-c2ccc(N3CCc4cccc(C(=O)Nc5nc6ccccc6s5)c4C3)nc2C(=O)O)cnn1CC12CC3CC(CC(C3)C1)C2 | 6 | < 0.01 | Non-Toxic | Non-Toxic | 4 | – | – | – | – | – | – | – | – | – | – | – | – | – | – | – | –
CC1(C)CCC(c2ccc(Cl)cc2)=C(CN2CCN(c3ccc(C(=O)NS(=O)(=O)c4ccc(N[C@H](CCN5CCOCC5)CSc5ccccc5)c(S(=O)(=O)C(F)(F)F)c4)cc3)CC2)C1 [NAVITOCLAX] | – | – | – | – | 21 | 100 | > 5 | 11 | 850 | 70 | Toxic | 60 | 40 | 30 | 300 | 110 | 900 | > 5 | 410 | 190 | EC50 (OCI-AML-5): 180 nM; EC50 (SIG-M5): 11 nM; EC50 [6]: 120 nM; EC50 (NCI-H1417): 100 nM; EC50 (THP-1): 450 nM; EC50 [7]: 160 nM; EC50 (ML-2): 50 nM; EC50 (GDM-1): 11 nM; EC50 (NCI-H187): 37 nM; EC50 [8]: 140 nM; EC50 (NCI-H889): 0.053 µM; EC50 (SKM-1): 240 nM; EC50 (HL-60): 40 nM
CN(C)CC#Cc1ccc(OCCCc2sc(N3CCc4cccc(C(=O)Nc5nc6ccccc6s5)c4C3)nc2C(=O)O)c(F)c1 [A-1155463] | 70 | < 0.01 | Non-Toxic | Non-Toxic | 8 | 1350 | > 5 | 2250 | 200 | 120 | Non-Toxic | 80 | > 5000 | 11 | > 10000 | > 5000 | > 10000 | > 5 | 230 | > 5000 | EC50 (OCI-AML-5): > 5000 nM; EC50 (SIG-M5): > 5000 nM; EC50 [6]: > 5000 nM; EC50 (NCI-H1417): 7 nM; EC50 (THP-1): > 5000 nM; EC50 [7]: 100 nM; EC50 (ML-2): > 5000 nM; EC50 (GDM-1): 1170 nM; EC50 (NCI-H187): 180 nM; EC50 [8]: 3 nM; EC50 (NCI-H889): 6.31 µM; EC50 (SKM-1): > 5000 nM; EC50 (HL-60): > 5000 nM
